Test results: ChEMBL document CHEMBL5653632, “PRMT5 inhibition disrupts splicing and stemness in glioblastoma” (Nat Commun, 2021)
Calls of active or inactive are those of the source.

How the values were obtained:
G411 = assay: Antiproliferative activity against human G411 cells at 1 uM incubated for 9 to 12 days by IncuCyte zoom live-cell imaging analysis; type: functional, cell-based; conditions: time 9-12 day
Procedure, shortened: (§1)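 Adherent GSCs were cultured in serum-free medium with EGF and bFGF on poly-L-ornithine/laminin and plated in triplicate in 96-well plates. They were treated at 1 µM, with 1 µM SGC2096 or 0.05% DMSO as controls, for 9–12 days or until DMSO wells were confluent. Medium with drug was refreshed every 5 days. IncuCyte confluence was imaged every 8 h and normalized to each well's initial confluence.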

G583 = assay: Antiproliferative activity against human G583 cells at 1 uM incubated for 9 to 12 days by IncuCyte zoom live-cell imaging analysis; type: functional, cell-based; conditions: time 9-12 day; procedure, shortened: as §1
[1] = target: Protein arginine N-methyltransferase 5 (Homo sapiens) (UniProt O14744); assay: Inhibition of PRMT5 in human G583 cells assessed as reduction in SDMA level at 1 uM after 5 days by Western blot analysis; type: cell-based; conditions: time 5.0 day
Procedure, shortened: (§2)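 Symmetric dimethylarginine on SmB/B' was measured by western blot with IRDye secondary antibodies and infrared imaging.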

[2] = target: Protein arginine N-methyltransferase 5 (Homo sapiens) (UniProt O14744); assay: Inhibition of PRMT5 in human G411 cells assessed as reduction in SDMA level at 1 uM after 5 days by Western blot analysis; type: cell-based; conditions: time 5.0 day; procedure, shortened: as §2
[3] = target: Protein arginine N-methyltransferase 5 (Homo sapiens) (UniProt O14744); assay: Inhibition of PRMT5 in human G561 cells assessed as reduction in SDMA level at 1 uM after 5 days by Western blot analysis; type: cell-based; conditions: time 5.0 day; procedure, shortened: as §2
G561 = assay: Antiproliferative activity against human G561 cells at 1 uM incubated for 9 to 12 days by IncuCyte zoom live-cell imaging analysis; type: functional, cell-based; conditions: time 9-12 day; procedure, shortened: as §1

Chain of Protein arginine N-methyltransferase 5 (Homo sapiens) (O14744 whole entry): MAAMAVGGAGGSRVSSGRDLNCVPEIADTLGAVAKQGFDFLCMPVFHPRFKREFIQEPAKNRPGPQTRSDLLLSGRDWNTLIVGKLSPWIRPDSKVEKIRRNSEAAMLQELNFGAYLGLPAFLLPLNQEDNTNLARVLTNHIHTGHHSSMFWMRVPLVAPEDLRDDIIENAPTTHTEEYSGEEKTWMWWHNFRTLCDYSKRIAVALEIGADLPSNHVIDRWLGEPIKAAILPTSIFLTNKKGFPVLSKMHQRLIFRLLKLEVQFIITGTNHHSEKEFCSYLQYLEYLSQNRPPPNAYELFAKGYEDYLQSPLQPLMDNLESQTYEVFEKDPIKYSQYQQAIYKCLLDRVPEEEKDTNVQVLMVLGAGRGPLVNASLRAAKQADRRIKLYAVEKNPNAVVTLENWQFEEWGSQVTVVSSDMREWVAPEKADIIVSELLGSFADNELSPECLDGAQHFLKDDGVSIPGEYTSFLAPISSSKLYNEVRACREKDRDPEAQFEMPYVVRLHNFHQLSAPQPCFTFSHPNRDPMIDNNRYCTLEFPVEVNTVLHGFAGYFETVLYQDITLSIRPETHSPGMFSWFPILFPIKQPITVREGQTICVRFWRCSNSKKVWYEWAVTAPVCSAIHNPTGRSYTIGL

O=C(NC[C@H](O)CN1CCCCC1)c1ccnc(NC2CCC2)c1
inactive: Activity (G411) | Activity (G583) | inhibition [1] | inhibition [2] | inhibition [3] | Activity (G561)
